# Assay results as given in PubChem BioAssay.
# Calls of active or inactive are those of the source. Cut-off read from the data, not from the text of the source, unless noted: active = inhibition above about 30%; inactive = the rest.
# What was measured:
# [1] = reducers of endogenous Her2 protein level, primary screen, SKBR3 breast tumor cells, AlphaScreen, ATP viability (AID 461;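 active = Her2 level under about 52% in both replicate screens, with viability over 70% of control, limit read from the data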;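 for Her2 level: lower value means less Her2 protein in the cells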;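 for viability: percent of carrier control wells set as 100% viability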); details: 18-24 h, measured here: SKBR3 viability, ATP luminescence, at 10 µM
# [2] = target: Receptor tyrosine-protein kinase erbB-2 (Homo sapiens) (UniProt P04626); assay: as above; details: 18-24 h, at 10 µM, stronger effect = lower value
# [3] = SK-BR-3 cell growth inhibitors, pilot screen, 24 h, human (AID 572;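 active = viability at or below 10% of carrier control in both of two separate runs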;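 note: compound exposure lasted between 18 and 24 h rather than exactly 24 h; 100% = carrier-treated control wells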); details: SK-BR-3 viability, CellTiter-Glo luminescence, at 10 µM, stronger effect = lower value
# [4] = HUVEC growth inhibition – cell-based, human, primary screen (AID 575;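 active = viability at or below 30% in both replicate assays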;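 note: 100% = median of untreated cell wells with 0.1% DMSO on each plate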); details: HUVEC proliferation, CellTiter-Glo luminescence, 72 h; at 10 µM; stronger effect = lower value
# How it was run: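 System: primary human umbilical vein endothelial cells; Quantity: 1250 endothelial cells in each well; Buffer or medium: supplemented EBM, 2% fetal bovine serum; Doses: one dose, 10 µM final, 0.1% DMSO; Incubation: 72 h compound incubation; Technique: ATP-based CellTiter-Glo luminescent read; Evaluation: percent of median DMSO-control luminescence; Controls: vehicle and MePR control wells.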
# [5] = growth inhibitors of H69AR lung tumor, primary screen, human, duplicate replicates (AID 580;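 active = viability at or under a set limit in both replicates, limit being median viability minus 3 SD, cut at about 48% in these data, passing the limit was not always enough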;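 note: 100% = mean luminescence of untreated wells and 0% = no signal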); details: H69AR lung tumor cells viability, ATP luminescence, 72 h; at 10 µM; stronger effect = lower value
# [6] = reversal of MRP1-mediated doxorubicin resistance, pilot screen, H69AR cells, doxorubicin co-treatment (AID 601;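 active = viability loss from added drug above about 55%, and viability with drug at most 40%, in both replicates, limit read from the data, passing the limit was not always enough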); details: CellTiter-Glo, 72 h, at 10 µM; for differential viability (reversal): stronger effect = higher value
# [7] = 384-well plate pilot, post-Golgi transport modulator project, inhibition of yeast transport mutant growth (AID 636; in the data active = inhibition above about 31%); details: absorbance 615 nm, about 18 h, stronger effect = higher value
# [8] = growth suppression of yeast trafficking mutant, preliminary HTS, modulators of trafficking downstream of Golgi apparatus project, 1536-format plate, OD 615 nm (AID 637); details: yeast transport mutant growth, absorbance 615 nm, 18 h; stronger effect = higher value
# [9] = H69AR cells + 2 uM doxorubicin, measured here: viability with 2 uM doxorubicin, stronger effect = lower value
# [10] = H69AR cells, compound alone cytotoxicity
# Receptor tyrosine-protein kinase erbB-2 (Homo sapiens), sequence (P04626 whole entry, looked up): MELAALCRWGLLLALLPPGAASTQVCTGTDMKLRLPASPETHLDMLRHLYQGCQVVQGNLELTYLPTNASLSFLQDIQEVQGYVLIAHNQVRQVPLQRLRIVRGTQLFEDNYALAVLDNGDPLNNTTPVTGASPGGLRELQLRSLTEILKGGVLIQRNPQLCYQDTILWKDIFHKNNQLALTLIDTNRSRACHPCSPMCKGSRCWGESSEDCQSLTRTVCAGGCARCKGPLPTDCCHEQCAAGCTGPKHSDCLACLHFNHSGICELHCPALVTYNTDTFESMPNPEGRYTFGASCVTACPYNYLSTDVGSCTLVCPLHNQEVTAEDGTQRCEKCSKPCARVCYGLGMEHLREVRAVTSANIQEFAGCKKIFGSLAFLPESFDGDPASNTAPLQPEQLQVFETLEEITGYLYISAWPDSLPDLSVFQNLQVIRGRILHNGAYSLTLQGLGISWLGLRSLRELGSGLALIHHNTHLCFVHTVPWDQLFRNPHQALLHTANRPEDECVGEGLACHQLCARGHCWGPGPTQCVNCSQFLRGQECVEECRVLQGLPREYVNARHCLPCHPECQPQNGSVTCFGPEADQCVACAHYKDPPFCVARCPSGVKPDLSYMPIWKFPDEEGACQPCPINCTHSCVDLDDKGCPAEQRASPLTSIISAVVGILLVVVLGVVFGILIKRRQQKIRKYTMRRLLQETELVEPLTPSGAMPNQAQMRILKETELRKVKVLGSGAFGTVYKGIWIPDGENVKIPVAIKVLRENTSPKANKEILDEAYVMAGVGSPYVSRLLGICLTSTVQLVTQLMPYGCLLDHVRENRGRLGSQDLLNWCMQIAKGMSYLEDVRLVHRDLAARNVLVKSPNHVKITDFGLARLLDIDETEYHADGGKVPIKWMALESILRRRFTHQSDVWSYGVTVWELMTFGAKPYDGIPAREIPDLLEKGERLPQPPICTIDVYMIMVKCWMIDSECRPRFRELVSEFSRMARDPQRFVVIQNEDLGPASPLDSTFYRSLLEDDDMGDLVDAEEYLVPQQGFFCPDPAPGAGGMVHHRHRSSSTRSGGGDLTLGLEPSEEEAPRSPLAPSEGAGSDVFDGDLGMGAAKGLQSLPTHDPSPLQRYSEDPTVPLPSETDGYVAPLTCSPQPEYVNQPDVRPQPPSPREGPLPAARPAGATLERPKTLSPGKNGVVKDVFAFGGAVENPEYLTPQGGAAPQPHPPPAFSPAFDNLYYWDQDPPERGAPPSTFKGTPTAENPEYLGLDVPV
SMILES,viability [1] [%],Her2 level [2],viability [3],viability [4],viability [5],differential viability (reversal) ([6]; H69AR cells + 2 uM doxorubicin),"viability [6, 9] [%]","viability [6, 10] [%]",inhibition [7],inhibition [8]
Cc1cc(=O)n2[nH]c(COc3ccccc3)nc2n1,101,105% (inactive),101% (inactive),94.1% (inactive),108% (inactive),14% (inactive),94,108,-5.33% (inactive),-6.13% (inactive)
CCCCOCCCNC(=O)c1ccccc1OCC,89,88.5% (inactive),89% (inactive),108% (inactive),87.8% (inactive),9.53% (inactive),78.2,87.8,-3.72% (inactive),-4.67% (inactive)
O=C1NC2=C(C(=O)CCC2)C(c2ccc3ncccc3c2)N1 (stereo not given),106,91% (inactive),106% (inactive),115% (inactive),98.4% (inactive),12.6% (inactive),85.8,98.4,-1.64% (inactive),1.9% (inactive)
O=C1CC(c2ccco2)=Nc2ccccc2N1,95,118% (inactive),95% (inactive),94.9% (inactive),109% (inactive),16.7% (inactive),92.5,109,-0.13% (inactive),-3.06% (inactive)
O=C(Nc1ccc(Cc2ccc(NC(=O)N3CCOCC3)cc2)cc1)N1CCOCC1,97,94% (inactive),97% (inactive),90.1% (inactive),98.5% (inactive),15.7% (inactive),82.8,98.5,-4.87% (inactive),-1.17% (inactive)
O=C(C1CCCN(S(=O)(=O)c2cccnc2)C1)N1CCN(c2ccccn2)CC1 (stereo not given),93.5,122% (inactive),93.5% (inactive),103% (inactive),98.7% (inactive),8.35% (inactive),90.3,98.7,0% (inactive),-4% (inactive)
O=c1c2nnn(Cc3ccc(Cl)cc3)c2ncn1Cc1ccc(F)cc1,124,89.5% (inactive),124% (inactive),65.6% (inactive),94.6% (inactive),7.53% (inactive),87.1,94.6,-9.86% (inactive),1.75% (inactive)
CCCn1c(SCC(=O)N2CCN(c3ccccc3)CC2)nc2ccccc2c1=O,117,90.5% (inactive),117% (inactive),70.7% (inactive),83.8% (inactive),0.045% (inactive),83.8,83.8,8.38% (inactive),32.7% (active)
CN(C)S(=O)(=O)N1CCN(c2cccc(Cl)c2)CC1,112,101% (inactive),112% (inactive),92% (inactive),91% (inactive),-15% (inactive),106,91,0% (inactive),27% (inactive)
O=c1oc2ccccc2c2c1ncn2-c1ccccc1,100,96% (inactive),100% (inactive),90.4% (inactive),89.1% (inactive),-8.58% (inactive),97.7,89.1,0.52% (inactive),-2.13% (inactive)
Cc1cccc(N2CCN(Cc3c(C)n(C)n(-c4ccccc4)c3=O)CC2)c1C,83.5,88.5% (inactive),83.5% (inactive),78.1% (inactive),83.9% (inactive),0.085% (inactive),83.8,83.9,-2.47% (inactive),-1.31% (inactive)
COc1cccc(-c2cc(C(=O)Nc3cc(OC)c(OC)c(OC)c3)no2)c1,106,99.5% (inactive),106% (inactive),57.5% (inactive),16.6% (active),-72% (inactive),88.6,16.6,-4.59% (inactive),-3.11% (inactive)
N#Cc1cc2sc3nnc(-c4ccncc4)n3c2cc1C#N,112,35.5% (active),112% (inactive),37.8% (inactive),32.3% (active),-18.2% (inactive),50.5,32.3,-1.71% (inactive),7.94% (inactive)
N#Cc1cn(CC(=O)N2CCCC2)c2ccccc12,118,85% (inactive),118% (inactive),100% (inactive),93.6% (inactive),8.44% (inactive),85.2,93.6,-3.29% (inactive),1.15% (inactive)
COC(=O)c1cc(O)c(OCc2ccccc2)c(O)c1,88,98% (inactive),88% (inactive),114% (inactive),94.3% (inactive),18% (inactive),76.3,94.3,2.63% (inactive),-7.09% (inactive)
O=C(NCCCN1CCCC1=O)c1ccc2c(c1)NC(=O)C(N1CCOCC1)S2 (stereo not given),143,94.5% (inactive),143% (inactive),115% (inactive),89.5% (inactive),6.1% (inactive),83.3,89.5,-6.4% (inactive),0.82% (inactive)

SMILES,viability [1] [%],Her2 level [2],viability [3],viability [4],viability [5],differential viability (reversal) ([6]; H69AR cells + 2 uM doxorubicin),"viability [6, 9] [%]","viability [6, 10] [%]",inhibition [7],inhibition [8]
CSc1nnc(-c2ccc(NC(=O)CCc3ccccc3)cc2)n1C,91.5,82.5% (inactive),91.5% (inactive),111% (inactive),87% (inactive),-2.53% (inactive),89.5,87,-4.59% (inactive),3.11% (inactive)
CCNc1nc(N2CCOCC2)nc(N(c2ccccc2)c2ccccc2)n1,80.5,97% (inactive),80.5% (inactive),62.2% (inactive),84.2% (inactive),4.78% (inactive),79.4,84.2,-3.55% (inactive),-10% (inactive)
Cc1c(C2Nc3ccccc3NC3=C2C(=O)CC(C)(C)C3)cnn1C (stereo not given),112,107% (inactive),112% (inactive),93% (inactive),89.2% (inactive),0.765% (inactive),88.4,89.2,-4.38% (inactive),-5.87% (inactive)
COc1ccc(C(=O)c2ccccc2)c(O)c1,86.5,110% (inactive),86.5% (inactive),97.7% (inactive),106% (inactive),13.6% (inactive),92,106,-3.33% (inactive),22.7% (inactive)
CCOc1ccc(-c2nc(C#N)c(N3CCCCCC3)o2)cc1,138,82% (inactive),138% (inactive),79.5% (inactive),94.7% (inactive),-0.54% (inactive),95.2,94.7,0.64% (inactive),-0.17% (inactive)
CNC(=O)CSc1nnc(-c2cccc(S(=O)(=O)N3CCOCC3)c2)n1-c1ccc(F)cc1,78.5,95% (inactive),78.5% (inactive),99.9% (inactive),93.2% (inactive),-5.28% (inactive),98.5,93.2,0% (inactive),-2.5% (inactive)
CCC(=O)N[C@@H]1CC(C(C)(C)NC(=O)CC)CC=C1C (stereo not given in full),105,83.5% (inactive),105% (inactive),93.4% (inactive),86.4% (inactive),-1% (inactive),87.4,86.4,-5.33% (inactive),-0.33% (inactive)
CC(NS(=O)(=O)c1ccccc1)C(c1cccs1)N1CCN(C)CC1 (stereo not given),93.5,79.5% (inactive),93.5% (inactive),81.1% (inactive),94.5% (inactive),15% (inactive),79.4,94.5,-5% (inactive),-6.83% (inactive)
CC(CN1CCN(C)CC1)OC(=O)c1ccc(Cl)cc1Cl (stereo not given),127,90.5% (inactive),127% (inactive),88.6% (inactive),102% (inactive),14% (inactive),88.2,102,-4.53% (inactive),10% (inactive)
CC(Oc1ccc(Cl)cc1Cl)C(=O)Nc1ncccn1 (stereo not given),93.5,108% (inactive),93.5% (inactive),99.6% (inactive),97.2% (inactive),9.42% (inactive),87.7,97.2,-1.17% (inactive),-11% (inactive)
Cc1cc(NC(=O)COC(=O)c2cccc(S(=O)(=O)N3CCOCC3)c2)no1,112,88% (inactive),112% (inactive),92.4% (inactive),91.1% (inactive),6.37% (inactive),84.8,91.1,-5% (inactive),1.9% (inactive)
O=C(c1ccc2ccccc2n1)N1CCN(c2ccccc2)CC1,88.5,86% (inactive),88.5% (inactive),100% (inactive),112% (inactive),13.8% (inactive),98.6,112,-4.19% (inactive),-3.61% (inactive)
CCOc1cc(NC(=O)c2ccco2)c(OCC)cc1NC(=O)CCC(=O)NCc1cccnc1,95.5,100% (inactive),95.5% (inactive),88.1% (inactive),86.1% (inactive),-4.71% (inactive),90.8,86.1,-1.43% (inactive),-4.17% (inactive)
Cc1ccc(S(=O)(=O)NCCN2CCOCC2)cc1C,88.5,93% (inactive),88.5% (inactive),91.7% (inactive),86.1% (inactive),-5.21% (inactive),91.3,86.1,-0.52% (inactive),-1.11% (inactive)
COc1cccc(OC)c1C(=O)N1CCN(S(=O)(=O)c2ccc(C)cc2)CC1,103,108% (inactive),103% (inactive),87.2% (inactive),91.4% (inactive),-5.23% (inactive),96.7,91.4,-7.2% (inactive),-3.28% (inactive)
CCOC(=O)c1sc2ncn(/N=C/N(C)C)c(=O)c2c1C,98,97.5% (inactive),98% (inactive),114% (inactive),100% (inactive),5.85% (inactive),94.1,100,-6.13% (inactive),4.68% (inactive)
